Test results taken from ChEMBL document CHEMBL2321845, “Discovery of 4-Aryl-2-benzoyl-imidazoles as tubulin polymerization inhibitor with potent antiproliferative properties” (J Med Chem, 2013).

What was measured:
A-375 = test: Cytotoxicity against human A375 cells assessed as growth inhibition after 48 hrs by SRB assay; format: functional, cell-based; conditions: A-375, 48 h
How it was run: (§1)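 Melanoma cells from ATCC, grown in DMEM with 10% FBS at 37°C under 5% CO2. Seeded at 1000–5000 cells/well according to growth rate and exposed to a range of compound concentrations for 48 h, in three to five replicates. Cells were fixed with 10% TCA, stained with 0.4% SRB and read at 540 nm.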

LNCaP = test: Cytotoxicity against human LNCAP cells assessed as growth inhibition after 96 hrs by SRB assay; format: functional, cell-based
How it was run: (§2)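 Plated at 1000–5000 cells/well depending on growth rate and treated with graded compound concentrations for 96 h, three to five replicates. Cell number was measured by SRB: 10% TCA fixation, 0.4% SRB staining, absorbance at 540 nm. IC50 relative to untreated control came from a nonlinear regression fit.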

DU-145 = test: Cytotoxicity against human DU145 cells assessed as growth inhibition after 96 hrs by SRB assay; format: functional, cell-based
MDA-MB-435 = test: Cytotoxicity against human MDA-MB-435 cells assessed as growth inhibition after 48 hrs by SRB assay; format: functional, cell-based; conditions: MDA-MB-435, 48 h
PC-3 [1] = test: Cytotoxicity against human PC3 cells assessed as growth inhibition after 96 hrs by SRB assay; format: functional, cell-based; conditions: PC-3, 96 h; how it was run: as §2
[2] = Cytotoxicity against human MDA-MB-435/LCC6MDR1 cells assessed as growth inhibition after 48 hrs by SRB assay; format: functional, cell-based, MDA-MB-435/LCC6 MDR1
[3] = Cytotoxicity against human WM164 cells assessed as growth inhibition after 48 hrs by SRB assay; format: functional, cell-based; conditions: WM164, 48 h
How it was run: as §1, with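 “nm. IC50 (50% growth inhibition versus untreated control) was taken from nonlinear regression of % survival against concentration.” for “nm.”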

PPC-1 = test: Cytotoxicity against human PPC1 cells assessed as growth inhibition after 96 hrs by SRB assay; format: functional, cell-based; conditions: PPC-1, 96 h; how it was run: as §2
PC-3 [4] = test: Cell cycle arrest in human PC3 cells assessed as accumulation at G2/M phase after 24 hrs by propidium iodide staining based FACS analysis (reference value: 18%); format: functional
[5] = Homo sapiens, MDA-MB-435/LCC6 MDR1, 48 h

SMILES | IC50 (A-375) [nM] | IC50 (LNCaP) [nM] | IC50 (DU-145; Homo sapiens, DU-145, 96 h) [nM] | IC50 (MDA-MB-435) [nM] | IC50 (PC-3 [1]) [nM] | IC50 [2, 5] [nM] | IC50 [3] [nM] | IC50 (PPC-1) [nM] | IC50 (DU-145; du-145) [nM] | IC50 ([2]; mda-mb-435/lcc6 mdr1) [nM] | Activity (PC-3 [4]) | Activity (PC-3 [4]; record 2)
COc1cc(Cc2nc(-c3ccccc3)c(C)[nH]2)cc(OC)c1OC | > 50000 | – | – | – | – | – | – | – | – | – | – | –
COc1cc(C(=O)c2nc(-c3ccc(Cl)cc3)c[nH]2)cc(OC)c1OC | 51 | 22 | 125 | 106 | 64 | 75 | 63 | 51 | – | – | – | –
COc1ccc(C(=O)c2nc(-c3cc(OC)c(OC)c(OC)c3)c[nH]2)cc1 | 35400 | 708 | > 50000 | 11000 | 10400 | 11400 | 36000 | 5680 | – | – | – | –
COc1cc(C(=O)c2c[nH]c(-c3ccc(C(C)(C)C)cc3)n2)cc(OC)c1OC | – | 423 | 1700 | 3690 | 436 | 3070 | – | 294 | – | – | – | –
O=C(c1ccc(O)cc1)c1nc(-c2ccc(O)cc2)c[nH]1 | 38800 | – | – | 48000 | – | 21400 | 48200 | – | – | – | – | –
COc1cc(C(=O)c2c[nH]c(-c3ccc(C)cc3)n2)cc(OC)c1OC | – | – | – | – | – | – | – | – | 11 | 11 | – | –
O=C(c1ccccc1)c1nc(-c2ccccc2)c[nH]1 | > 50000 | > 50000 | > 50000 | > 50000 | > 50000 | > 50000 | > 50000 | > 50000 | – | – | – | –
COc1cc(Cc2nc(-c3ccccc3)c[nH]2)cc(OC)c1OC | 10200 | – | – | – | – | – | – | – | – | – | – | –
O=C(c1ccc(Br)cc1)c1nc(-c2ccc(Br)cc2)c[nH]1 | 25000 | 16900 | 25500 | 14400 | 18900 | 17800 | 26300 | 13200 | – | – | – | –
COc1cc(C(=O)c2nc(-c3ccc(C)cc3)c[nH]2)cc(OC)c1OC | 13 | 13 | – | 27 | – | 21 | 14 | – | – | – | – | –
COc1ccc(-c2c[nH]c(C(=O)c3cc(OC)c(OC)c(OC)c3)n2)cc1 | 33 | – | 210 | 55 | 61 | 59 | 41 | 54 | – | – | – | –
COc1cc(-c2c[nH]c(C(=O)c3ccccc3)n2)cc(OC)c1OC | 1020 | 195 | 1300 | 4610 | 632 | 5770 | 1270 | 408 | – | – | – | –
COc1cc(C(=O)c2c[nH]c(-c3ccc(C(C)C)cc3)n2)cc(OC)c1OC | – | 171 | 482 | 312 | 136 | 250 | – | 173 | – | – | – | –
CCCc1[nH]c(Cc2cc(OC)c(OC)c(OC)c2)nc1-c1ccccc1 | – | – | – | 10900 | – | 15900 | – | – | – | – | – | –
CCc1[nH]c(Cc2cc(OC)c(OC)c(OC)c2)nc1-c1ccccc1 | – | – | – | > 50000 | – | > 50000 | – | – | – | – | – | –
COc1cc(C(=O)c2nc(-c3ccc(O)cc3)c[nH]2)cc(OC)c1OC | 487 | 219 | 518 | 669 | 155 | 455 | 549 | 122 | – | – | – | –
CCc1ccc(-c2nc(C(=O)c3cc(OC)c(OC)c(OC)c3)c[nH]2)cc1 | 14 | – | 25 | 25 | 13 | 27 | – | 15 | – | – | Dose-dependent effect | <=70%
COc1cc(-c2c[nH]c(C(=O)c3ccc(N(C)C)cc3)n2)cc(OC)c1OC | 47900 | – | – | 29200 | – | 40600 | 46100 | – | – | – | – | –
CCCn1cc(-c2ccccc2)nc1C(=O)c1cc(OC)c(OC)c(OC)c1 | 42 | 49 | 72 | 37 | 26 | 44 | 14 | 10 | – | – | – | –

SMILES | IC50 (A-375) [nM] | IC50 (LNCaP) [nM] | IC50 (DU-145; Homo sapiens, DU-145, 96 h) [nM] | IC50 (MDA-MB-435) [nM] | IC50 (PC-3 [1]) [nM] | IC50 [2, 5] [nM] | IC50 [3] [nM] | IC50 (PPC-1) [nM] | IC50 (DU-145; du-145) [nM] | IC50 ([2]; mda-mb-435/lcc6 mdr1) [nM] | Activity (PC-3 [4]) | Activity (PC-3 [4]; record 2)
COc1cc(Cc2nc(-c3ccccc3)c(-c3ccccc3)[nH]2)cc(OC)c1OC | – | – | – | > 50000 | – | > 50000 | – | – | – | – | – | –
COc1cc(C(=O)c2nc(-c3ccc(N(C)C)cc3)c[nH]2)cc(OC)c1OC | 141 | 96 | 263 | 200 | 118 | 162 | 129 | 120 | – | – | – | –
COc1cc(C(=O)c2nc(-c3ccccc3)c(C)[nH]2)cc(OC)c1OC | 1300 | 938 | 2000 | 1630 | 1620 | 1590 | 1900 | 860 | – | – | – | –
CN(C)c1ccc(C(=O)c2nc(-c3ccc(N(C)C)cc3)c[nH]2)cc1 | > 50000 | – | – | > 50000 | – | > 50000 | > 50000 | – | – | – | – | –
COc1cc(-c2c[nH]c(C(=O)c3ccc(Br)cc3)n2)cc(OC)c1OC | 136 | 131 | 429 | 186 | 371 | 161 | 177 | 106 | – | – | – | –
O=C(c1ccc(C(F)(F)F)cc1)c1nc(-c2ccc(C(F)(F)F)cc2)c[nH]1 | > 50000 | > 50000 | > 50000 | > 50000 | > 50000 | 26500 | > 50000 | > 50000 | – | – | – | –
COc1cc(C(=O)c2nc(-c3cc(OC)c(OC)c(OC)c3)c[nH]2)cc(OC)c1OC | > 50000 | > 50000 | > 50000 | > 50000 | > 50000 | > 50000 | > 50000 | > 50000 | – | – | – | –
COc1cc(C(=O)c2nc(-c3ccccc3)cn2C2CCCC2)cc(OC)c1OC | 135 | 51 | 167 | 134 | 56 | 161 | 56 | 63 | – | – | – | –
COc1cc(-c2c[nH]c(C(=O)c3ccc(O)cc3)n2)cc(OC)c1OC | > 50000 | – | – | > 50000 | – | > 50000 | > 50000 | – | – | – | – | –
CCCc1[nH]c(C(=O)c2cc(OC)c(OC)c(OC)c2)nc1-c1ccccc1 | 37000 | 3090 | 16400 | 30500 | 12400 | 14300 | 19600 | 11400 | – | – | – | –
O=C(c1ccc(Cl)cc1)c1nc(-c2ccc(Cl)cc2)c[nH]1 | 35700 | > 50000 | > 50000 | > 50000 | > 50000 | > 50000 | > 50000 | > 50000 | – | – | – | –
CCc1[nH]c(C(=O)c2cc(OC)c(OC)c(OC)c2)nc1-c1ccccc1 | 2150 | 2030 | 5080 | 8800 | 3650 | 5110 | 5510 | 2080 | – | – | – | –
COc1cc(C(=O)c2nc(-c3ccc(F)cc3)c[nH]2)cc(OC)c1OC | 197 | 114 | 353 | 320 | 196 | 263 | 298 | 134 | – | – | – | –
COc1ccc(C(=O)c2nc(-c3ccc(OC)cc3)c[nH]2)cc1 | > 50000 | 6420 | 9840 | > 50000 | 23400 | > 50000 | > 50000 | 38200 | – | – | – | –
COc1cc(C(=O)c2nc(-c3ccccc3)cn2Cc2ccccc2)cc(OC)c1OC | 104 | 66 | 160 | 94 | 72 | 156 | 34 | 77 | – | – | – | –
Cc1ccc(C(=O)c2nc(-c3ccc(C)cc3)c[nH]2)cc1 | 2540 | 3760 | 6540 | 3020 | 5160 | 3270 | 3690 | 2400 | – | – | – | –
COc1cc(C(=O)c2nc(-c3ccccc3)cn2C(C)C)cc(OC)c1OC | 38 | 62 | 114 | 18 | 53 | 44 | 23 | 15 | – | – | – | –
O=C(c1ccc(F)cc1)c1nc(-c2ccc(F)cc2)c[nH]1 | > 50000 | > 50000 | > 50000 | > 50000 | > 50000 | > 50000 | > 50000 | > 50000 | – | – | – | –
COc1cc(C(=O)c2nc(-c3ccccc3)cn2-c2cccs2)cc(OC)c1OC | 20 | – | – | 25 | – | 27 | 8 | – | – | – | – | –
